# Assays:
# Assay type in all cases: functional
# Rattus norvegicus [1] = experiment: Antiinflammatory activity in Wistar rat assessed as inhibition of carrageenan-induced hind paw edema at 20 mg/kg, po administered 30 mins before carrageenan challenge measured after 5 hrs by plethysmometer
# Outline: (§1)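 Wistar rats of either sex, 150–175 g, fasted 16 h, n = 6 per group. Compound given orally at 20 mg/kg as a suspension in 1% CMC in water (10 mL/kg); controls got vehicle only. After 30 min, 0.1 mL of 1% carrageenan in saline was injected subplantar into the left hind paw. Paw volume was measured by plethysmometer at 0, 3 and 5 h. Inhibition = (1 − Vt/Vc) × 100, reported as mean ± SEM.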
# Rattus norvegicus [2] = experiment: Antiinflammatory activity in Wistar rat assessed as inhibition of carrageenan-induced hind paw edema at 20 mg/kg, po administered 30 mins before carrageenan challenge measured after 3 hrs by plethysmometer; outline: as §1
# OVCAR-3 = experiment: Anticancer activity against human OVCAR3 cells assessed as cellular growth at 10 uM
# Outline: (§2)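 Primary single-dose screen at 10⁻⁵ M, run under the NCI Drug Evaluation Branch protocol against the full panel of about 60 human tumour lines. The lines come from leukaemia, melanoma, lung, colon, CNS, ovarian, renal, prostate and breast cancers. Read-out is cellular growth.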
# HCT-15 = experiment: Anticancer activity against human HCT15 cells assessed as cellular growth at 10 uM
# Outline: (§3)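 Primary one-dose screen at 10⁻⁵ M, run per the NCI Drug Evaluation Branch protocol on the full panel of about 60 human tumor lines. The panel covers nine cancer types: leukemia, melanoma, lung, colon, CNS, ovarian, renal, prostate and breast.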
# EKVX = experiment: Anticancer activity against human EKVX cells assessed as cellular growth at 10 uM; outline: as §3
# M14 = experiment: Anticancer activity against human M14 cells assessed as cellular growth at 10 uM; outline: as §3
# NCI-H226 = experiment: Anticancer activity against human NCI-H226 cells assessed as cellular growth at 10 uM; outline: as §2
# PC-3 = experiment: Anticancer activity against human PC3 cells assessed as cellular growth at 10 uM; outline: as §2
# SK-MEL-28 = experiment: Anticancer activity against human SK-MEL-28 cells assessed as cellular growth at 10 uM; outline: as §2
# BT-549 = experiment: Anticancer activity against human BT549 cells assessed as cellular growth at 10 uM; outline: as §3
# MDA-MB-231 = experiment: Anticancer activity against human MDA-MB-231 cells assessed as cellular growth at 10 uM; outline: as §3
# HCC 2998 = experiment: Anticancer activity against human HCC2998 cells assessed as cellular growth at 10 uM; outline: as §3
# MCF7 = experiment: Anticancer activity against human MCF7 cells assessed as cellular growth at 10 uM; outline: as §3
# HT-29 = experiment: Anticancer activity against human HT-29 cells assessed as cellular growth at 10 uM; outline: as §3
# UACC-257 = experiment: Anticancer activity against human UACC257 cells assessed as cellular growth at 10 uM
# Outline: (§4)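 NCI primary one-dose screen at 10⁻⁵ M against the ~60 human tumour cell line panel (leukemia, melanoma, lung, colon, CNS, ovarian, renal, prostate, breast). Read-out is cellular growth.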
# NCI-H322M = experiment: Anticancer activity against human NCI-H322M cells assessed as cellular growth at 10 uM; outline: as §2
# NCI-H522 = experiment: Anticancer activity against human NCI-H522 cells assessed as cellular growth at 10 uM; outline: as §2
# KM12 = experiment: Anticancer activity against human KM12 cells assessed as cellular growth at 10 uM; outline: as §3
# A498 = experiment: Anticancer activity against human A498 cells assessed as cellular growth at 10 uM; outline: as §3
# SK-MEL-2 = experiment: Anticancer activity against human SK-MEL-2 cells assessed as cellular growth at 10 uM; outline: as §2
# OVCAR-8 = experiment: Anticancer activity against human OVCAR8 cells assessed as cellular growth at 10 uM; outline: as §2
# RPMI-8226 = experiment: Anticancer activity against human RPMI8226 cells assessed as cellular growth at 10 uM; outline: as §2
# TK-10 = experiment: Anticancer activity against human TK10 cells assessed as cellular growth at 10 uM; outline: as §4
# SF-295 = experiment: Anticancer activity against human SF295 cells assessed as cellular growth at 10 uM; outline: as §2
# SN12C = experiment: Anticancer activity against human SN12C cells assessed as cellular growth at 10 uM; outline: as §2
# DU-145 = experiment: Anticancer activity against human DU145 cells assessed as cellular growth at 10 uM; outline: as §3
# SK-MEL-5 = experiment: Anticancer activity against human SK-MEL-5 cells assessed as cellular growth at 10 uM; outline: as §2
# OVCAR-4 = experiment: Anticancer activity against human OVCAR4 cells assessed as cellular growth at 10 uM; outline: as §2
# SF-268 = experiment: Anticancer activity against human SF268 cells assessed as cellular growth at 10 uM; outline: as §2
# HOP-92 = experiment: Anticancer activity against human HOP92 cells assessed as cellular growth at 10 uM; outline: as §3
# NCI-H460 = experiment: Anticancer activity against human NCI-H460 cells assessed as cellular growth at 10 uM; outline: as §2
# NCI-H23 = experiment: Anticancer activity against human NCI-H23 cells assessed as cellular growth at 10 uM; outline: as §2
# HCT-116 = experiment: Anticancer activity against human HCT116 cells assessed as cellular growth at 10 uM; outline: as §3
# MDA-MB-468 = experiment: Anticancer activity against human MDA-MB-468 cells assessed as cellular growth at 10 uM; outline: as §2
# A549 = experiment: Anticancer activity against human A549 cells assessed as cellular growth at 10 uM; outline: as §3
# SNB-19 = experiment: Anticancer activity against human SNB19 cells assessed as cellular growth at 10 uM; outline: as §2
# SW-620 = experiment: Anticancer activity against human SW620 cells assessed as cellular growth at 10 uM; outline: as §4
# COLO 205 = experiment: Anticancer activity against human COLO205 cells assessed as cellular growth at 10 uM; outline: as §3
# HOP-62 = experiment: Anticancer activity against human HOP62 cells assessed as cellular growth at 10 uM; outline: as §3
# SNB-75 = experiment: Anticancer activity against human SNB75 cells assessed as cellular growth at 10 uM; outline: as §2
# IGROV-1 = experiment: Anticancer activity against human IGROV1 cells assessed as cellular growth at 10 uM; outline: as §3
# RXF 393 = experiment: Anticancer activity against human RXF393 cells assessed as cellular growth at 10 uM; outline: as §2
# OVCAR-5 = experiment: Anticancer activity against human OVCAR5 cells assessed as cellular growth at 10 uM; outline: as §2
# SK-OV-3 = experiment: Anticancer activity against human SKOV3 cells assessed as cellular growth at 10 uM; outline: as §2
# T47D = experiment: Anticancer activity against human T47D cells assessed as cellular growth at 10 uM; outline: as §4
# U-251 = experiment: Anticancer activity against human U251 cells assessed as cellular growth at 10 uM; outline: as §4
# UO-31 = experiment: Anticancer activity against human UO31 cells assessed as cellular growth at 10 uM; outline: as §4
# UACC-62 = experiment: Anticancer activity against human UACC62 cells assessed as cellular growth at 10 uM; outline: as §4
# 786-0 = experiment: Anticancer activity against human 786-0 cells assessed as cellular growth at 10 uM; outline: as §3
# LOX IMVI = experiment: Anticancer activity against human LOXIMVI cells assessed as cellular growth at 10 uM; outline: as §3
# MDA-MB-435 = experiment: Anticancer activity against human MDA-MB-435 cells assessed as cellular growth at 10 uM; outline: as §3
# NCI/ADR-RES = experiment: Anticancer activity against human NCI/ADR-RES cells assessed as cellular growth at 10 uM; outline: as §2
# Malme-3M = experiment: Anticancer activity against human MALME-3M cells assessed as cellular growth at 10 uM; outline: as §3
# ACHN = experiment: Anticancer activity against human ACHN cells assessed as cellular growth at 10 uM; outline: as §3
# SF-539 = experiment: Anticancer activity against human SF539 cells assessed as cellular growth at 10 uM; outline: as §2
# [3] = Anticancer activity against human Hs 578T cells assessed as cellular growth at 10 uM; outline: as §3
smiles,measurement,setting,value
Cc1ccc(-c2cc(C(F)(F)F)nn2-c2ccc(S(N)(=O)=O)cc2)cc1 [CELECOXIB],inhibition in vivo at 20 mg/kg,Rattus norvegicus [1],85.7%
same,inhibition in vivo at 20 mg/kg,Rattus norvegicus [2],82.6%
COc1ccc(C2CC(c3cc(Cl)c(C)cc3OC)=NN2c2ccc(S(N)(=O)=O)cc2)cc1OC (configuration not stated),Activity,OVCAR-3,103.3%
same,Activity,HCT-15,75.93%
same,Activity,EKVX,80.65%
same,Activity,M14,81.83%
same,Activity,NCI-H226,81.27%
same,Activity,PC-3,52.25%
same,Activity,SK-MEL-28,108.41%
same,Activity,BT-549,83.23%
same,Activity,MDA-MB-231,84.64%
same,Activity,HCC 2998,99.94%
same,inhibition in vivo at 20 mg/kg,Rattus norvegicus [1],47.6%
same,Activity,MCF7,80.37%
same,Activity,HT-29,78.73%
same,Activity,UACC-257,87.16%
same,Activity,NCI-H322M,103.5%
same,Activity,NCI-H522,74.33%
same,Activity,KM12,91.8%
same,Activity,A498,111.51%
same,Activity,SK-MEL-2,95.75%
same,Activity,OVCAR-8,73.83%
same,Activity,RPMI-8226,90.96%
same,Activity,TK-10,112.95%
same,Activity,SF-295,122.81%
same,Activity,SN12C,87.41%
same,Activity,DU-145,105.76%
same,Activity,SK-MEL-5,84.63%
same,Activity,OVCAR-4,87.79%
same,Activity,SF-268,90.07%
same,Activity,HOP-92,101.2%
same,Activity,NCI-H460,89.78%
same,Activity,NCI-H23,75.79%
same,Activity,HCT-116,56.66%
same,Activity,MDA-MB-468,94.62%
same,Activity,A549,73.23%
same,Activity,SNB-19,100.7%
same,Activity,SW-620,93.6%
same,Activity,COLO 205,101.3%
same,Activity,HOP-62,87.79%
same,Activity,SNB-75,83.56%
same,Activity,IGROV-1,79.08%
same,Activity,RXF 393,77.69%
same,Activity,OVCAR-5,70.62%
same,Activity,SK-OV-3,116.37%
same,Activity,T47D,77.03%
same,inhibition in vivo at 20 mg/kg,Rattus norvegicus [2],31.6%
same,Activity,U-251,78.37%
same,Activity,UO-31,59.09%
same,Activity,UACC-62,65.06%
same,Activity,786-0,92.29%
same,Activity,LOX IMVI,77.92%
same,Activity,MDA-MB-435,95.83%
same,Activity,NCI/ADR-RES,77.18%
same,Activity,Malme-3M,101.32%
same,Activity,ACHN,83.96%
same,Activity,SF-539,102.69%
same,Activity,[3],100.69%
COc1cc(C)c(Cl)cc1C1=NN(c2ccc(S(N)(=O)=O)cc2)C(c2ccccc2)C1 (configuration not stated),inhibition in vivo at 20 mg/kg,Rattus norvegicus [1],59.5%
same,inhibition in vivo at 20 mg/kg,Rattus norvegicus [2],55.3%
COc1cc(C)c(Cl)cc1C1=NN(c2ccc(S(N)(=O)=O)cc2)C(c2cccc(O)c2)C1 (configuration not stated),inhibition in vivo at 20 mg/kg,Rattus norvegicus [1],16.7%
same,inhibition in vivo at 20 mg/kg,Rattus norvegicus [2],39.5%

# — ChEMBL document CHEMBL1914430, “Synthesis of some new 1,3,5-trisubstituted pyrazolines bearing benzene sulfonamide as anticancer and anti-inflammatory agents” (Bioorg Med Chem Lett, 2011)
